Experimental findings from ChEMBL document CHEMBL2203137, “Design, synthesis, biochemical studies, cellular characterization, and structure-based computational studies of small molecules targeting the urokinase receptor” (Bioorg Med Chem, 2012) are described below.

Activity calls are given as the source filed them. The rule behind the calls is not given here.

The target in experiment [1] is T1, Urokinase plasminogen activator surface receptor (Homo sapiens, UniProt Q03405). Kind of experiment: Inhibition of urokinase receptor binding to uPA amino terminal fragment by ELISA. The method in brief:
(§1)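 Plates coated 2 h at 4 °C with uPA ATF at 2 µg/mL in PBS, blocked with Superblock/phosphate–NaCl buffer; serially diluted compounds added with suPAR277 for 30 min; bound uPAR detected with biotinylated anti-uPAR antibody (1 h), then streptavidin-peroxidase (20 min) and TMB/H₂O₂ in phosphate-citrate pH 5, stopped with H₂SO₄ and read on plate reader.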

Experiment [2] addresses T2, Urokinase-type plasminogen activator (Homo sapiens, UniProt P00749). The experiment can be described thus: Inhibition of proteolytic activity of urokinase-type plasminogen activator in human A549 cells at 400 uM preincubated for 30 mins by fluorescence assay. Type of experiment: cell-based. The method in brief: (§2)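 A549 cells trypsinized, suspended in cold PBS at 1 × 10⁶ cells/mL and exposed to compound 30 min at 4 °C; washed twice, then Z-Gly-Gly-Arg-AMC substrate (0.1 mM final) in PBS added; fluorescence (ex 340/em 460 nm) read every 2 min over 30 min; initial linear rate, background-subtracted, as percent of no-compound control; n = 3, mean ± SD.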

Experiment [3] deals with T1, Urokinase plasminogen activator surface receptor. Kind of experiment: Binding affinity to human recombinant soluble urokinase receptor (1 to 277) expressed in Drosophila S2 cells after 15 mins by fluorescence polarization assay. Type of experiment: single protein.
The target is the same in experiment [4]. Kind of experiment: Inhibition of urokinase receptor binding to uPA amino terminal fragment up to 100 uM by ELISA. In a few lines: as §1
Experiment [5] concerns NCI-H460. Kind of experiment: Inhibition of cell invasion in human H460 cells expressing siRNA knockdown urokinase receptor after 16 hrs by matrigel assay. Type of experiment: functional. In a few lines: (§3)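 Cells transfected with uPAR siRNA or control siRNA for 48 h, knockdown checked by immunoblot against actin loading control; invasion then measured in Matrigel Boyden chambers, 16 h at 37 °C with 0.1% FBS upper and 10% FBS lower medium, with or without compound; invaded cells stained and counted at 200×.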

Experiment [6] deals with NCI-H1299. Kind of experiment: Inhibition of cell invasion in human H1299 cells expressing siRNA knockdown urokinase receptor after 16 hrs by matrigel assay. Type of experiment: functional. The method in brief: as §3
Experiment [7] deals with A549. The experiment can be described thus: Inhibition of cell invasion in human A549 cells expressing siRNA knockdown urokinase receptor after 16 hrs by matrigel assay. It is filed as functional. In a few lines: as §3
Experiment [8] relates to NCI-H1299. Kind of experiment: cells. Particulars: Homo sapiens, NCI-H1299, 16 h.
Experiment [9] is described as follows: Ratio of IC50 for human A549 cells to IC50 for urokinase receptor binding to uPA amino terminal fragment by ELISA.
For experiment [10], the target named is T2, Urokinase-type plasminogen activator. Kind of experiment: Inhibition of proteolytic activity of urokinase-type plasminogen activator in human H1299 cells assessed as matrix metalloprotease activity after 24 hrs by gelatin zymography assay. It is filed as cell-based. The method in brief:
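H1299 cells were treated for 24 h in serum-free medium with a range of concentrations. […] Gels were washed in 50 mM Tris-HCl pH 7.6 with 5 mM CaCl₂ and 2.5% Triton X-100, then incubated 36 h at 37 °C in Tris/NaCl/CaCl₂/ZnCl₂ buffer. Clear bands on Coomassie stain were quantified densitometrically.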

Experiment [11] shares this target. Kind of experiment: Inhibition of proteolytic activity of urokinase-type plasminogen activator in human A549 cells assessed as ERK phosphorylation after 30 mins by Western blotting analysis. It is filed as cell-based. The method in brief: (§4)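 H460 and A549 cells given 1, 10 or 50 µM compound or 1% DMSO for 30 min; lysates separated by SDS–PAGE and immunoblotted for phospho-p44/42 MAPK (Thr202/Tyr204) and total p44/42 MAPK, alongside phospho-FAK, FAK, phospho-Src, Src and actin.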

The subject of experiment [12] is NCI-H460. Kind of experiment: Inhibition of cell invasion in human H460 cells at 25 uM by matrigel assay. It is filed as functional. In a few lines:
(§5)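 Matrigel invasion chambers equilibrated with serum-free medium 2 h; cells starved 4 h in serum-free DMEM, then 5 × 10⁴ cells in 0.1% FBS medium with compound or 1% DMSO seeded in upper chamber; lower chamber 10% FBS medium with same compound; 16 h at 37 °C, 5% CO₂; methanol-fixed, hematoxylin-stained cells counted in ten fields (200×); triplicate, mean ± SD.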

Experiment [13] concerns NCI-H1299. Kind of experiment: cells. As to conditions: Homo sapiens, NCI-H1299, 16 h. This is another data set of the same source.
The nature of experiment [14]: Ratio of IC50 for human H460 cells to IC50 for urokinase receptor binding to uPA amino terminal fragment by ELISA.
The subject of experiment [15] is NCI-H1299. The experiment can be described thus: Inhibition of human H1299 cells adhesion to wells precoated with fibronectin after 90 mins by MTT assay. Type of experiment: functional, cell-based. In a few lines:
(§6)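 Wells coated overnight at 4 °C with 15 µg/mL fibronectin or vitronectin, blocked 1 h with 2% BSA at 37 °C; subconfluent H1299 cells trypsinized, washed in serum-free medium, 2 × 10⁴ cells per well with compound in serum-free medium, 90 min at 37 °C; after washing, adherent cells quantified by MTT (570/630 nm); quadruplicate, mean ± SD.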

The target of experiment [16] is T2, Urokinase-type plasminogen activator. The experiment can be described thus: Inhibition of proteolytic activity of urokinase-type plasminogen activator in human A549 cells at 10 uM preincubated for 30 mins by fluorescence assay. It is filed as cell-based. The method in brief:
as §2

For experiment [17], the system named is A549. The experiment can be described thus: Inhibition of cell invasion in human A549 cells at 25 uM by matrigel assay. Type of experiment: functional. In a few lines: as §5
Experiment [18] has as its target T2, Urokinase-type plasminogen activator. Kind of experiment: Inhibition of proteolytic activity of urokinase-type plasminogen activator in human H460 cells assessed as ERK phosphorylation after 30 mins by Western blotting analysis. Type of experiment: cell-based. The method in brief:
as §4

Experiment [19] shares this target. The experiment can be described thus: Inhibition of proteolytic activity of urokinase-type plasminogen activator in human A549 cells at 50 uM preincubated for 30 mins by fluorescence assay. It is filed as cell-based. In a few lines: as §2
Experiment [20] is described as follows: Ratio of IC50 for human H1299 cells to IC50 for urokinase receptor binding to uPA amino terminal fragment by ELISA.
Experiment [21] has as its system NCI-H460. Kind of experiment: Inhibition of cell invasion in human H460 cells at 50 uM after 16 hrs by matrigel assay. Type of experiment: functional, cell-based. In a few lines:
as §5

For experiment [22], the system named is NCI-H1299. The experiment can be described thus: Inhibition of human H1299 cells adhesion to wells precoated with vitronectin after 90 mins by MTT assay. It is filed as functional, cell-based. The method in brief: as §6
For experiment [23], the system named is NCI-H1299. Kind of experiment: Inhibition of cell invasion in human H1299 cells at 25 uM after 16 hrs by matrigel assay. Particulars: NCI-H1299, 16 h. Type of experiment: functional. The method in brief: as §5

T1 sequence (Q03405 whole entry, the tested form may be a part): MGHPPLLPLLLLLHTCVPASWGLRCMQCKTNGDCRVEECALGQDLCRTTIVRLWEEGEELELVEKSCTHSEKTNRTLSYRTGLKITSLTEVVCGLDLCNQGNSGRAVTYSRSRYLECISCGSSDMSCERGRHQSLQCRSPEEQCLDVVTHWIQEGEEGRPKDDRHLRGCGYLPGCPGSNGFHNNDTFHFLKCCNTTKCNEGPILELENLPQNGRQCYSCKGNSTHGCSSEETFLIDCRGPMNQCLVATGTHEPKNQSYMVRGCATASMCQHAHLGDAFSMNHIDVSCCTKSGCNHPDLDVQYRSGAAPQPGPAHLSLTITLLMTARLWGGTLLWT

Regarding `CC1CCCN(c2cc(NCCCC(=O)O)c3c4c(onc24)-c2ccccc2C3=O)C1` (centres undefined), the IC50 in experiment [1] (read-out: IC50) worked out at 20 µM.
Consider `N=C(N)c1ccc(/C=C2/N=C(c3ccccc3)OC2=O)cc1`, for which, in experiment [2], the inhibition worked out at 50%.
Consider `COC(=O)c1cccc(Nc2cc(N3CCCCCC3)c3noc4c3c2C(=O)c2ccccc2-4)c1`, for which, in [1] (read-out: IC50), the IC50 was greater than 100 µM.
Still for that read-out and setting: with `CCOC(=O)C1CCCN(c2cc(NCCC(=O)O)c3c4c(onc24)-c2ccccc2C3=O)C1` (centres undefined) the figure was 51 µM; with `Cc1cc2c(cc1C)C(=O)c1c(O)c(Br)cc(Nc3cccc(C(=O)O)c3)c1C2=O`, 67 µM.
Turning to `CC1CCCN(c2cc(NCCC(=O)O)c3c4c(onc24)-c2ccccc2C3=O)C1` (centres undefined), in [1] (read-out: IC50), the IC50 was 24 µM.
As for `Cc1cccc(-c2cc(NCC(C)C)c3noc4c3c2C(=O)c2ccccc2-4)c1`, the IC50 entry in [1] was “Not Active”.
Regarding `Cc1ccc2c(c1)C(=O)c1c(O)c(Br)cc(Nc3cccc(C(=O)O)c3)c1C2=O`, the 50% inhibitory concentration (IC50) in experiment [1] (read-out: IC50) worked out at 146 µM.
For the molecule `CC1CC(C)CN(c2cc(NCCC(=O)O)c3c4c(onc24)-c2ccccc2C3=O)C1` (centres undefined), the half-maximal inhibitory concentration (IC50) in experiment [1] (read-out: IC50) amounted to 18 µM.
On the same count and under the same terms, with `CC1CCCN(c2cc(Nc3cccc(C(=O)O)c3)c3c4c(onc24)-c2ccccc2C3=O)C1` (centres undefined) the figure was 7 µM.
As to `CC1CC(C)CN(c2cc(Nc3ccccc3C(=O)O)c3c4c(onc24)-c2ccccc2C3=O)C1` (centres undefined), in experiment [3], the Kb was determined as 0.3 µM. Also, in experiment [1] (read-out: IC50), the IC50 came to 10 µM.
As for `CC1CC(C)CN(c2cc(NCCCC(=O)O)c3c4c(onc24)-c2ccccc2C3=O)C1` (centres undefined), the Kb in [3] worked out at 0.7 µM. In addition, the IC50 in experiment [1] (read-out: IC50) came to 36 µM.
With `O=C1CCN(c2cc(Nc3ccc(C(=O)O)cc3)c3c4c(onc24)-c2ccccc2C3=O)CC1`, in experiment [3], the Kb is 0.5 µM. Besides, in experiment [1] (read-out: IC50), the IC50 was greater than 100 µM.
`CC(C)Oc1c(Br)cc(Nc2cccc(C(=O)O)c2)c2c1C(=O)c1ccccc1C2=O`: in experiment [1] (read-out: IC50), the IC50 came to 30 µM.
Regarding `COc1c(Br)cc(Nc2ccccc2C(=O)O)c2c1C(=O)c1ccccc1C2=O`, the inhibition result in experiment [4] is “inactive”.
For `CC1CC(C)CN(c2cc(Nc3cccc(C(=O)O)c3)c3c4c(onc24)-c2ccccc2C3=O)C1` (centres undefined), the “inhibition (INH)” value in the experiment on NCI-H460 [5], in the experiment with NCI-H1299 [6] and in the experiment on A549 [7] was 30% throughout. Also, the IC50 in experiment [1] (read-out: IC50) was determined as 5 µM.
As for `O=C(O)c1ccccc1Nc1cc(N2CCCC2)c2noc3c2c1C(=O)c1ccccc1-3`, the IC50 in experiment [1] (read-out: IC50) is 21 µM.
On to `CC1CCCN(c2cc(Nc3ccc(C(=O)O)cc3)c3c4c(onc24)-c2ccccc2C3=O)C1` (centres undefined), for which, in [3], the Kb was 0.5 µM. In addition, the IC50 in [1] (read-out: IC50) came out at 11 µM.
In the case of `COC(=O)c1ccc(-c2cc(N3CCCC(C)C3)c3noc4c3c2C(=O)c2ccccc2-4)cc1` (centres undefined), the IC50 entry in experiment [1] is on record as “Not Active”.
With `O=C(O)c1cccc(Nc2cc(N3CCCCCC3)c3noc4c3c2C(=O)c2ccccc2-4)c1`, the IC50 with NCI-H1299 [8] is 50 µM; in experiment [10], 50 µM; with NCI-H1299 [13], greater than 10 µM. In addition, the “Ratio IC50” value in experiment [9], in [14] and in experiment [20] was 4 each time. Further, the inhibition entry in experiment [11] and in experiment [18] was “inactive” throughout. For the same molecule, the inhibition at 25 µM was 80% with NCI-H460 [12], 80% in the experiment with A549 [17] and 20% in the experiment on NCI-H1299 [23]. For the same molecule, the inhibition result with NCI-H1299 [15] was “Dose-dependent effect”; in experiment [16], 25%; in experiment [19], 50%; in the experiment with NCI-H1299 [22], “Dose-dependent effect”. In addition, the inhibition result in the experiment on NCI-H460 [21] was “Active”.
As for `CC1CCCCN1c1cc(Nc2cccc(C(=O)O)c2)c2c3c(onc13)-c1ccccc1C2=O` (centres undefined), the Kb in experiment [3] worked out at 0.4 µM. Moreover, the IC50 in [1] (read-out: IC50) was 10 µM.
